In ChEMBL document CHEMBL4251686, “Withaferin A and Withanolide D Analogues with Dual Heat-Shock-Inducing and Cytotoxic Activities: Semisynthesis and Biological Evaluation” (J Nat Prod, 2018):
The source made the active and inactive calls. The calls are words filed in the database; no cut-off is given here. Residues, ends and D or L forms follow the SMILES beside them. *: point of attachment. Cbz = O=C(OCc1ccccc1)*

Experiments:
HEK-293T [1] = experiment: Ratio of induction of heat shock response in GFP-tagged human 293T cells to IC50 for cytotoxicity against human 293T cells; format: functional
[2] = Cytotoxicity against human CHP100 cells assessed as reduction in cell viability after 24 hrs by resazurin dye based Alamar blue assay; format: functional; settings: CHP100, 24 h
HEK-293T [3] = experiment: Cytotoxicity against human 293T cells assessed as reduction in cell viability after 72 hrs by resazurin dye based Alamar blue assay; format: functional
HEK-293T [4] = experiment: Induction of heat shock response in GFP-tagged human 293T cells at 1 uM after overnight incubation by luciferase reporter gene based luminometric method; format: functional, cell-based
Procedure, shortened: (§1)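 Heat-shock reporter 293T cells (GFP–firefly luciferase under HSP70B′ promoter elements, FACS-enriched high responders) were seeded at 20 000 cells/well in 384-well plates and exposed to compounds at 1.0 or 5.0 μM overnight. Luciferase activity measured by luminometer. Maximal induction expressed as fold over control (Log2), mean of two biological replicates.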

HEK-293T [5] = experiment: Induction of heat shock response in GFP-tagged human 293T cells after overnight incubation by luciferase reporter gene based luminometric method relative to control; format: functional
HEK-293T [6] = experiment: Induction of heat shock response in GFP-tagged human 293T cells at 5 uM after overnight incubation by luciferase reporter gene based luminometric method; format: functional, cell-based; procedure, shortened: as §1
HEK-293T [7] = experiment: Induction of heat shock response in GFP-tagged human 293T cells at 1 to 5 uM after overnight incubation by luciferase reporter gene based luminometric method; format: functional, cell-based; procedure, shortened: as §1

## CC1=C(C)C(=O)O[C@@H]([C@](C)(O)[C@H]2CC[C@H]3[C@@H]4C[C@H]5O[C@]56[C@@H](O)C=CC(=O)[C@]6(C)[C@H]4CC[C@]23C)C1 [WITHANOLIDE D]
HEK-293T [1]
  Ratio: 0.02
[2]
  IC50: 324 nM
HEK-293T [3]
  IC50: 710 nM
HEK-293T [4]
  Activity: Active
HEK-293T [5]
  AUC: 13

## CC1=C(CO)C(=O)O[C@@H]([C@@H](C)[C@H]2CC[C@H]3[C@@H]4C[C@H]5O[C@]56[C@H](O)C=CC(=O)[C@]6(C)[C@H]4CC[C@]23C)C1
HEK-293T [6]
  Activity: Active
HEK-293T [1]
  Ratio: 0.18
[2]
  IC50: 311 nM
HEK-293T [3]
  IC50: 250 nM
HEK-293T [5]
  AUC: 44

## CC1=C(CO)C(=O)O[C@@H]([C@@H](C)[C@H]2CC[C@H]3[C@@H]4C[C@H]5O[C@]56[C@@H](O)C=CC(=O)[C@]6(C)[C@H]4CC[C@]23C)C1 [WITHAFERIN A]
HEK-293T [1]
  Ratio: 0.23
[2]
  IC50: 424 nM
HEK-293T [3]
  IC50: 299 nM
HEK-293T [7]
  Activity: Active
HEK-293T [5]
  AUC: 68

## CC1=C(C)C(=O)O[C@@H]([C@](C)(O)[C@H]2CC[C@H]3[C@@H]4C[C@H]5O[C@]56C(=O)C=CC(=O)[C@]6(C)[C@H]4CC[C@]23C)C1
HEK-293T [4]
  Activity: Active

## CC(C)C[C@@H](C=O)NC(=O)[C@H](CC(C)C)NC(=O)[C@H](CC(C)C)NC(=O)OCc1ccccc1 [MG-132] (Cbz-Leu-Leu-Leu-aldehyde)
HEK-293T [5]
  AUC: 332

## CC(=O)O[C@H]1C=CC(=O)[C@]2(C)[C@H]3CC[C@]4(C)[C@@H]([C@@](C)(O)[C@H]5CC(C)=C(C)C(=O)O5)CC[C@H]4[C@@H]3C[C@H]3O[C@]132
HEK-293T [1]
  Ratio: 0.5
[2]
  IC50: 292 nM
HEK-293T [3]
  IC50: 141 nM
HEK-293T [4]
  Activity: Active

## CC(C)c1cc(-c2n[nH]c(=O)n2-c2ccc3c(ccn3C)c2)c(O)cc1O [GANETESPIB]
HEK-293T [5]
  AUC: 59

## CC(=O)O[C@H]1C[C@H]2[C@@H]3C[C@H]4O[C@]45[C@@H](OC(C)=O)C=CC(=O)[C@]5(C)[C@H]3CC[C@]2(C)[C@H]1[C@@](C)(O)[C@H]1CC(C)=C(C)C(=O)O1
HEK-293T [4]
  Activity: Active

## CC(=O)OCC1=C(C)C[C@H]([C@@H](C)[C@H]2CC[C@H]3[C@@H]4C[C@H]5O[C@]56[C@@H](OC(C)=O)C=CC(=O)[C@]6(C)[C@H]4CC[C@]23C)OC1=O
HEK-293T [7]
  Activity: Active
HEK-293T [5]
  AUC: 351

## CC(=O)OCC1=C(C)C[C@H]([C@@H](C)[C@H]2[C@@H](OC(C)=O)C[C@H]3[C@@H]4C[C@H](I)[C@]5(O)[C@@H](OC(C)=O)C=CC(=O)[C@]5(C)[C@H]4CC[C@]23C)OC1=O
HEK-293T [1]
  Ratio: 0.56
[2]
  IC50: 466 nM
HEK-293T [3]
  IC50: 417 nM
HEK-293T [7]
  Activity: Active
HEK-293T [5]
  AUC: 235

## CC(=O)OCC1=C(C)C[C@H]([C@@H](C)[C@H]2CC[C@H]3[C@@H]4C[C@H]5O[C@]56[C@@H](OC(C)=O)C=CC(=O)[C@]6(C)[C@H]4C[C@@H](OC(C)=O)[C@]23C)OC1=O
HEK-293T [1]
  Ratio: 3.61
[2]
  IC50: 120 nM
HEK-293T [3]
  IC50: 116 nM
HEK-293T [7]
  Activity: Active
HEK-293T [5]
  AUC: 419

## CC(=O)OCC1=C(C)C[C@H]([C@@H](C)[C@H]2CC[C@H]3[C@@H]4C[C@H]5O[C@]56[C@H](OC(C)=O)C=CC(=O)[C@]6(C)[C@H]4CC[C@]23C)OC1=O
HEK-293T [7]
  Activity: Active

## CC(=O)OCC1=C(C)C[C@H]([C@@H](C)[C@H]2[C@@H](OC(C)=O)C[C@H]3[C@@H]4C[C@H]5O[C@]56[C@@H](OC(C)=O)C=CC(=O)[C@]6(C)[C@H]4CC[C@]23C)OC1=O
HEK-293T [1]
  Ratio: 2.23
[2]
  IC50: 59 nM
HEK-293T [3]
  IC50: 88 nM
HEK-293T [7]
  Activity: Active
HEK-293T [5]
  AUC: 196
